ABCB1 block: human ABCB1 inhibition, ABCG2 as counter-screen | 190,000 compounds, 0.067% hits | CCRF-Adr cells, JC-1 efflux, flow cytometry | inhibition, % at 6.6 µM | AID 1326; in the data active = inhibition above about 40%;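 also: 0% = vehicle and 100% = reference inhibitor; higher value means more JC-1 retained so stronger ABCB1 efflux block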
RAM inhibit: yeast RAM network inhibition | S. cerevisiae dse1pr::URA3 reporter, 5-FOA growth OD615, 2 d; analog-sensitive cbk1-as2 kinase mutant strain | inhibition, % at 50 µM | 190,000 compounds, 1.8% hits | AID 868;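 active = inhibition above a set limit, 3 SD over mean compound inhibition, cut at about 8.4% in these data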;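 also: 0% = DMSO-only wells with no growth and 100% = 10 µM 1-NA-PP1 full growth; inhibition rescues growth on 5-FOA so higher OD means more RAM inhibition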
WT yeast gro inh: growth inhibition of WT yeast, mitochondrial fusion screen | mitochondrial fusion phenotypic screen, WT strain | inhibition, % at 10 µM | 190,000 compounds, 2.1% hits; in the data active = inhibition above about 58%; tested in S. cerevisiae
ABCG2 inh: inhibitors of human ABCG2 transporter, ABCB1 counter-screen | Q9UNQ0 | IgMXP3 cells, JC-1 efflux, flow cytometry | inhibition, % at 6.6 µM | 190,000 compounds, 0.1% hits | AID 1325;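 active = inhibition above 80%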;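 also: 0% = DMSO and 100% = nicardipine control wells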
Target sequence (Q9UNQ0 whole entry, looked up): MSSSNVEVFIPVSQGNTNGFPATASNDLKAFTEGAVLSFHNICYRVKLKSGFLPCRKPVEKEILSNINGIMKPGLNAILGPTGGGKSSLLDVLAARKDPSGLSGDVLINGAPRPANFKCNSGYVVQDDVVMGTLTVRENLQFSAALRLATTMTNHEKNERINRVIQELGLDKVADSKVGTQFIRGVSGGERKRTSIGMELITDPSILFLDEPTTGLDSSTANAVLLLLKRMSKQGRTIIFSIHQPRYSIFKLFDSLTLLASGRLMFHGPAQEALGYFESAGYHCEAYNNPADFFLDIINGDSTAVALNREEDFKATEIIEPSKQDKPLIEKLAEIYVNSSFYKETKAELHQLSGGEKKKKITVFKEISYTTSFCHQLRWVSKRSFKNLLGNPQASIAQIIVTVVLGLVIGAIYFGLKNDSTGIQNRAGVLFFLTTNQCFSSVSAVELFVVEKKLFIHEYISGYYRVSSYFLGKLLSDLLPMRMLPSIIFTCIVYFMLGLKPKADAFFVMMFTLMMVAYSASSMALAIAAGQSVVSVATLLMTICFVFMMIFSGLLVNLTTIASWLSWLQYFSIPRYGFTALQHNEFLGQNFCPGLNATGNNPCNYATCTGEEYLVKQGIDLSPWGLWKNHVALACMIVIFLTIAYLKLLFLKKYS
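Assay system – ABCG2 IgMXP3 and barcoded ABCB1 CCRF-Adr cell mix · Input – 3 million cells/mL in well · Reagent – JC-1 fluorescent substrate · Compound – single test compound dose, 6.6 µM final · Timing – 10 min exposure at 25 °C with rotation, no wash · Detection – flow cytometry of retained JC-1 fluorescence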
L major viab: Leishmania major promastigote growth inhibition; Leishmania major promastigotes, resazurin fluorescence viability; inhibition, % at 10 µM; 200,000 compounds, 9% hits; in the data active = inhibition above about 50%;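 also: promastigotes grown with compound for 44 hours at 28 °C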
Starred values were filed as active, the others as inactive; . = no result given. In the library only some 12% were active in any assay of this set; here they are far more common.

SMILES | ABCB1 block | RAM inhibit | WT yeast gro inh | ABCG2 inh | L major viab
CCCCN1C(=O)/C(=C2/Sc3ccccc3N2C)S/C1=N\c1ncn[nH]1 | 0.9 | 4.0 | -8.2 | 7.5 | 49.3
COc1cccc(C(=O)Nc2nc(-c3ccc(S(=O)(=O)N4CCOCC4)cc3)cs2)c1 | 0.4 | 1.1 | 12.7 | -1.0 | 91.7*
CC(=O)Nc1ccc(NC(=O)CSc2nnc(-c3ccccc3)n2Cc2ccc3c(c2)OCO3)cc1 | -0.2 | 8.6* | 65.6* | 0.0 | -2.6
CC1C(c2ccccc2)N(C)C(c2ccccc2)CC1(O)c1ccc(F)cc1 (stereo not drawn) | 0.4 | -0.8 | 68.6* | 3.5 | 49.1
CCOC(=O)c1c(NC(=O)C(=O)N/N=C/c2ccccc2O)sc2c1CCCCC2 | -0.3 | 3.6 | -2.0 | -4.6 | 98.7*
O=C(Nc1cc(Oc2ccc(Cl)cc2)cc([N+](=O)[O-])c1)c1ccco1 | 0.9 | 8.0 | 78.7 | 12.2 | 64.1*
Nc1ncnc2oc(-c3ccco3)c(-c3ccco3)c12 | -0.1 | -0.7 | 20.5 | 0.3 | 51.6*
CCCOc1ccc(CSCCNC(=S)Nc2ccccc2)cc1 | 1.9 | 1.2 | 67.0* | 18.0 | 39.6
Cc1cc(C)c2oc(-c3cccc(NC(=O)c4ccc(F)cc4)c3)nc2c1 | -0.1 | 3.1 | -1.8 | 52.0 | 65.3*
Cc1ccc(-c2csc3ncnc(-n4nnc5ccccc54)c23)cc1C | 0.6 | 5.1 | 12.1 | 3.9 | 75.7*
CCCCCCSc1nsc(NC(=O)CCC)n1 | -0.2 | 2.8 | 16.7 | -0.2 | 2.2
C#CCNC(=O)C1=C[C@@H](c2ccc(Br)cc2)C[C@@H](OCc2ccc(CO)cc2)O1 | 0.0 | 7.6 | 21.8 | 0.4 | 12.1
O=S(=O)(c1cccc2nsnc12)N1CCN(C/C=C\c2ccccc2)CC1 | 0.5 | 0.7 | 1.1 | 0.8 | 94.3*
O=C(Nc1ccccc1)C1=C[C@H](c2csc3ccccc23)C[C@H](OCc2ccc(CO)cc2)O1 | 3.0 | 5.4 | 35.0 | 8.0 | 46.9
COc1ccc(CCNC(=O)C(=O)N2CCCC2)cc1OC | -0.1 | 0.4 | -17.7 | -0.9 | -2.6
CCc1cc(=O)oc2cc(OCC(=O)O)c(Cl)cc12 | 0.1 | 1.6 | 14.1 | 2.0 | -1.8
Cc1ccccc1N1CCN(Cc2c[nH]c3ccccc23)CC1 | -0.1 | 1.1 | 9.3 | 1.2 | 71.5*
COC(=O)c1ccccc1S(=O)c1snnc1C (stereo not drawn) | 1.0 | 1.0 | -9.0 | 20.6 | 1.0
COc1ccc(O)c(CN2CCN(CCc3ccccc3)C(CCO)C2)c1 (stereo not drawn) | 0.5 | 0.4 | 2.3 | 3.4 | 76.8*
CCn1c(SCc2nc3ccccc3s2)nnc1-c1ccccc1 | 0.7 | 1.5 | 14.2 | 2.1 | 65.3*
COc1ccc(-n2c(=O)c3c(C)c(C)sc3n(Cc3ccc(F)cc3)c2=O)c(OC)c1 | 2.3 | 7.9 | 25.6 | 6.5 | 29.0
CCOc1cc(/C=C2\CCC/C(=C\c3cc(Cl)c(O)c(OCC)c3)C2=O)cc(Cl)c1O | 0.7 | 6.0 | -24.1 | 0.9 | 93.0*
O=C(N/N=C/c1cc(Br)c(Br)o1)c1cccnc1 | 0.3 | 4.4 | -3.6 | 8.4 | -5.5
CCOc1ccc(C(=O)/C=C/c2ccccc2C(F)(F)F)cc1 | 0.3 | 4.6 | 14.2 | 11.5 | -3.2
COC(=O)c1[nH]c2ccccc2c1NC(=O)CN1CC(C)OC(C)C1 (stereo not drawn) | 0.7 | 1.9 | 44.0 | 2.0 | -2.2
SMILES | ABCB1 block | RAM inhibit | WT yeast gro inh | ABCG2 inh | L major viab
CCCOc1ccc(S(=O)(=O)NCCCN2CCOCC2)c2ccccc12 | 1.6 | 1.3 | -3.3 | 0.9 | 27.8
Cn1c(N)c(C(=O)COC(=O)CSc2ccc(Cl)cc2)c(=O)n(C)c1=O | -0.1 | 2.8 | -5.2 | -0.3 | -6.1
O=C(NCC1CCCO1)c1ccc2c(=O)n(CC3CCCO3)c(SCC(=O)N3CCCC3)nc2c1 (stereo not drawn) | 0.4 | 1.8 | -6.0 | 2.6 | 2.6
CCOC(=O)c1c(NC(=O)COc2cccc3c2CCN(CC)C3=O)sc2c1CCC2 | 3.5 | 4.8 | -13.9 | -0.2 | 58.8*
O=C(C1=C[C@@H](C2CCCCC2)C[C@@H](OCc2ccc(CO)cc2)O1)N1CCN(Cc2ccc3c(c2)OCO3)CC1 | 1.7 | -1.2 | 75.9* | 1.2 | 56.7*
CCOc1ccc(NC(=O)Cn2nnc(-c3ccccc3NC(=O)c3cccs3)n2)cc1 | -0.2 | 8.4* | 14.4 | -0.7 | -2.8
CCCN(CCC)C(=O)c1cc2c(=O)[nH]c3ccc(C)cc3c2s1 | 12.0 | 7.6 | 19.4 | 47.2 | 5.5
CCOC(=O)C1CCN(C(=O)COc2ccc(S(=O)(=O)NC(C)(C)C)cc2)CC1 | 0.2 | 0.9 | -16.3 | 1.1 | 1.7
Cc1ccccc1S(=O)(=O)Cc1ccc(C(=O)N2CCN(C3CCCCC3)CC2)o1 | -0.3 | 0.3 | 3.4 | -1.4 | 34.3

Source: PubChem BioAssay
